Converted amounts (≈) assume the structure as drawn. “And” between values parts separate entries of the source, which are not always exact repeats. Equal entries are not always repeated.

Experiment [1] concerns Candida albicans. The experiment in a line: In vitro antifungal activity against Candida albicans CY 1002. Type of experiment: functional, organism-based.
The target in experiment [2] is Chitin synthase 1 (Candida albicans, UniProt P23316). Briefly: Inhibitory of Candida albicans chitin synthase 1.
Chain of Chitin synthase 1 (P23316 whole entry): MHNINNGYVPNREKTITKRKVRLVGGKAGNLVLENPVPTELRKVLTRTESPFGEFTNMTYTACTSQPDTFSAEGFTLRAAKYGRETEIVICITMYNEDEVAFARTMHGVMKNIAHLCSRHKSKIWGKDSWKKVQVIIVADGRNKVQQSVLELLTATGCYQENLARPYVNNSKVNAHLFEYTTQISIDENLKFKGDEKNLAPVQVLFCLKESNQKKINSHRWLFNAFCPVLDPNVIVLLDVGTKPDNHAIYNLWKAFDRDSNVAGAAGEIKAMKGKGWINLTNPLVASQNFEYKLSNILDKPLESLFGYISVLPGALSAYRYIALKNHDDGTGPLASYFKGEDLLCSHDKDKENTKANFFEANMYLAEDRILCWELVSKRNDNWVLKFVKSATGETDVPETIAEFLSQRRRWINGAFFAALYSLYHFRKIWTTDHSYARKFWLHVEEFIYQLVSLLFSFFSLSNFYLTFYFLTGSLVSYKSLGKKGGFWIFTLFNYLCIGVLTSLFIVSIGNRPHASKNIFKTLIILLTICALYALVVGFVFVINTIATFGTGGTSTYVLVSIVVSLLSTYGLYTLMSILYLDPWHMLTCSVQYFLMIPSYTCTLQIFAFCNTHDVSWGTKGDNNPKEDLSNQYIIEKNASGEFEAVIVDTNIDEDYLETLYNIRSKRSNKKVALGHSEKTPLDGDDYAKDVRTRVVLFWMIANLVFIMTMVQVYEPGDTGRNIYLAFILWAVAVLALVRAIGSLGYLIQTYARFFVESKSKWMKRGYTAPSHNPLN
Experiment [3] relates to Mus musculus. The experiment in a line: In vivo antifungal activity was evaluated in target organ kidney assay (TOKA) in mice infected with Candida albicans CY 10025 X 10e5 cell after intravenous administration of compound at 5 mg/kg. Type of experiment: functional. Summed up:
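Systemic candidiasis in mice, target organ kidney assay: infection with 5 × 10^5 cells/mouse, compound given iv at 0, 2 and 4 h post-infection in 5% DMSO-5% PEG300-30% HPCD. Kidney CFU counted; T/C = treated CFU/control CFU × 100.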

The test system of experiment [4] is Aspergillus fumigatus. Briefly: In vitro antifungal activity of compound was tested against Aspergillus fumigatus CF1003.
Experiment [5] concerns Cryptococcus neoformans. Briefly: In vitro antifungal activity of compound was tested against Cryptococcus neoformans CY 1057.
Experiment [6] has as its system Candida albicans. The experiment in a line: In vitro antifungal activity against Candida albicans CY 1124. In kind it is functional, organism-based.
In experiment [7] the test system is Candida albicans. The experiment in a line: In vitro antifungal activity against Candida albicans CY 3003. Type of experiment: functional, organism-based.
In experiment [8] the test system is Pichia kudriavzevii. Briefly: In vitro antifungal activity against Candida krusei CY 1191. Type of experiment: functional, organism-based.
Experiment [9] concerns Nakaseomyces glabratus. The experiment in a line: In vitro antifungal activity against Candida glabrata CY 1014. In kind it is functional, organism-based.
For experiment [10], the system named is Candida parapsilosis. The experiment in a line: In vitro antifungal activity of compound was tested against Candida parapsilosis CY 1028. In kind it is functional, organism-based. Particulars: Lodderomyces parapsilosis.
In experiment [11] the test system is Candida albicans. Briefly: In vitro antifungal activity against Candida albicans CY 1003. In kind it is functional, organism-based.
The subject of experiment [12] is Candida tropicalis. Briefly: In vitro antifungal activity of compound was tested against Candida tropicalis CY 1038. In kind it is functional, organism-based.
For experiment [13], the system named is Cryptococcus neoformans. Briefly: In vitro antifungal activity of compound was tested against Cryptococcus neoformans CY 1059.
Experiment [14] deals with Candida albicans. Briefly: In vitro antifungal activity against […] CY 1057. In kind it is functional, organism-based.
In experiment [15] the test system is Candida albicans. The experiment in a line: In vitro antifungal activity against Aspergillus fumigatus CF 1003. In kind it is functional, organism-based.
Experiment [16] deals with Mus musculus. Briefly: In vivo antifungal activity was evaluated in target organ kidney assay (TOKA) in mice infected with Candida albicans CY 10025 X 10e5 cell after intravenous administration of compound at 1 mg/kg. Type of experiment: functional. Summed up:
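Systemic candidiasis in mice, infected with C. albicans CY1002 at 5 × 10^5 cells/mouse. Dosed iv at 0, 2 and 4 h after infection: 5 mg/kg in 5% DMSO 5% PEG300-30% HPCD, comparator azole at 1 mg/kg. Kidney CFU counted; T/C = treated CFU/control CFU × 100.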

Take `CC(C)(C)C#C/C=C/CNc1cccc2nc(O)ccc12`: the IC50 in [1] was 3.3 µg/mL (≈ 11.8 µM); in experiment [2], 71.3 nM and 70 nM.

As for `CCCCN(C/C=C/C#CC(C)(C)C)c1cccc2c1CCC(=O)N2`, the values for the IC50 in [1] and in experiment [2] were over 200 µg/mL and 0.35 nM, respectively.

Consider `CN(CC#CC#CC(C)(C)O)c1cccc2c1CCC(=O)N2`, for which the IC50 was over 200 µg/mL in experiment [1] and 213 nM in experiment [2].

Take `CC(C)(C)C#C/C=C/CNc1cccc2oc(=O)ccc12`: the IC50 in [2] was determined as 12000 nM.

On to `CN(CC#CC#Cc1ccccc1)c1cccc2c1CCC(=O)N2`, for which the IC50 was over 200 µg/mL in [1] and 13700 nM in experiment [2].

Consider `CC(C)(C)C#C/C=C/CN(Cc1ccccc1)c1cccc2c1CCC(=O)N2`, for which the values for the IC50 in [1] and in experiment [2] were over 200 µg/mL and 54 nM, respectively.

Take `CN(CC#CC#CC(C)(C)C)c1cccc2c1CC(O)C(=O)N2` (stereo not drawn): the IC50 in experiment [1] is 0.13 µg/mL (≈ 0.419 µM); in [2], 3 nM; in experiment [4] it was 82 µg/mL (≈ 264 µM); in [5] it was over 200 µg/mL. This molecule also gave a T/C in [3] of 39%.

With `CCOP(=O)(OCC)OC1Cc2c(cccc2N(C)CC#CC#CC(C)(C)C)NC1=O` (stereo not drawn), the IC50 in [1] was 2.1 µg/mL (≈ 4.7 µM); in [2] it was 0.76 nM; in experiment [4], 21 µg/mL (≈ 47 µM); in experiment [5] it was 0.23 µg/mL (≈ 0.515 µM).

With `COC(C)(C)C#CC#CCN(C)c1cccc2c1CCC(=O)N2`, the figures for the IC50 in experiment [1] and in experiment [2] were 3.5 µg/mL (≈ 11.3 µM) and 1030 nM, respectively.

`CC(C)(C)CCCCCNc1cccc2[nH]c(=O)ccc12`: the IC50 in experiment [2] is over 350000 nM.

On to `CC(C)(C)C#C/C=C/CN(c1cccc2c1CCC(=O)N2)S(C)(=O)=O`, for which the IC50 in experiment [1] was over 200 µg/mL; in experiment [2] it was 391 nM.

For `CN(CC#CC#CC(C)(C)C)c1cccc2c1CC(N)C(=O)N2` (stereo not drawn), the concentration for half-maximal inhibition (IC50) was determined as 20 µg/mL (≈ 64.6 µM) in [1], 12.3 nM in experiment [2], 35 µg/mL (≈ 113 µM) in [4] and 15 µg/mL (≈ 48.5 µM) in experiment [5]. Also, in experiment [3], the T/C is given as 23%.

Take `CC(C)[C@@H](N)C(=O)OC1Cc2c(cccc2N(C)CC#CC#CC(C)(C)C)NC1=O` (stereo partly drawn): the IC50 in [1] is 1.3 µg/mL (≈ 3.17 µM); in experiment [2], 14.9 nM; in [4], 19 µg/mL (≈ 46.4 µM); in experiment [5] it was 16 µg/mL (≈ 39.1 µM). Moreover, the T/C in [3] is listed as 15%.

Take `CC(=O)Nc1cccc(NC/C=C/C#CC(C)(C)C)c1`: in experiment [2], the IC50 is 1000 nM. In other words, the single-digit micromolar range.

As to `CC(C)(C)C#C/C=C/CNCc1ccc(O)nc1`, in experiment [2], the concentration for half-maximal inhibition (IC50) turned out to be 211000 nM.

On to `CC(C)(C)C#C/C=C/CNc1cccc2c1CCC(=O)N2`, for which the IC50 is over 200 µg/mL in experiment [1] and 70.9 nM in experiment [2].

Regarding `CCC#CC#CCN(C)c1cccc2c1CCC(=O)N2`, the IC50 in [1] turned out to be 200 µg/mL (≈ 751 µM); in experiment [2], 7.88 nM.

For `CC(C)N(C/C=C/C#CC(C)(C)C)c1cccc2c1CCC(=O)N2`, the IC50 in [1] was over 200 µg/mL; in experiment [2] it was 1.23 nM.

With `CN(C/C=C/C#CC(C)(C)C)c1cccc2c1CCC(=O)N2`, the IC50 in experiment [1] is 0.19 µg/mL (≈ 0.641 µM); in [2] it was 2.77 nM.

Consider `CN(CCCC#CC(C)(C)C)c1cccc2c1CCC(=O)N2`, for which the IC50 in experiment [1] is over 200 µg/mL; in experiment [2], 8.95 nM.

For `CCCCCN(C/C=C/C#CC(C)(C)C)c1cccc2c1CCC(=O)N2`, the results for the IC50 in experiment [1] and in [2] were over 200 µg/mL and 1.1 nM, respectively.

Turning to `CN(CC#CC#CC(C)(C)C)c1cccc2c1CCC(=O)N2`, the IC50 in experiment [6] amounted to 0.17 µg/mL (≈ 0.577 µM); in [7] it was 0.09 µg/mL (≈ 0.306 µM); in experiment [8] it was 0.31 µg/mL (≈ 1.05 µM); in experiment [9], 0.47 µg/mL (≈ 1.6 µM); in experiment [10] it was 0.5 µg/mL (≈ 1.7 µM); in experiment [1], 0.07 µg/mL (≈ 0.238 µM). Moreover, the half-maximal inhibitory concentration (IC50) in experiment [11] was 0.1 µg/mL (≈ 0.34 µM); in [12] it was 0.07 µg/mL (≈ 0.238 µM); in experiment [2] it was 0.14 nM; in [4], 43 µg/mL (≈ 146 µM); in experiment [13], over 200 µg/mL. In addition, the T/C in experiment [3] is recorded as 34%.

On to `CCCN(C/C=C/C#CC(C)(C)C)c1cccc2c1CCC(=O)N2`, for which the results for the half-inhibitory concentration (IC50) in [1] and in experiment [2] were over 200 µg/mL and 0.68 nM, respectively.

Regarding `CCN(C/C=C/C#CC(C)(C)C)c1cccc2c1CCC(=O)N2`, the values for the IC50 in experiment [1] and in experiment [2] were 0.27 µg/mL (≈ 0.87 µM) and 0.9 nM, respectively.

In [2], `Cn1c(=O)ccc2c(NC/C=C/C#CC(C)(C)C)cccc21` displayed an IC50 of 16000 nM. This counts as double-digit micromolar.

For the molecule `CN(C/C=C\C#CC(C)(C)C)c1cccc2c1CCC(=O)N2`, the values for the IC50 in experiment [1] and in experiment [2] were 95 µg/mL (≈ 320 µM) and 13.2 nM, respectively.

On to `CC(=O)N(C/C=C/C#CC(C)(C)C)c1cccc2c1CCC(=O)N2`, for which the IC50 was over 200 µg/mL in experiment [1] and 775 nM in [2].

As for `CC(C)(C)C#C/C=C/CNc1cccc2ncccc12`, it took 4500 nM to reach half-maximal inhibition in experiment [2] (IC50).

`CN(Cc1ccc(C#CC(C)(C)C)cc1)c1cccc2c1CCC(=O)N2`: the IC50 in [1] was over 200 µg/mL; in experiment [2], 7.22 nM.

Turning to `OC(Cn1cncn1)(Cn1cncn1)c1ccc(F)cc1F` [FLUCONAZOLE], the results for the IC50 in experiment [1], in experiment [14] and in experiment [15] were 1.2 µg/mL (≈ 3.92 µM), 3.4 µg/mL (≈ 11.1 µM) and 50 µg/mL (≈ 163 µM), respectively. In experiment [16], the T/C turned out to be 38%.

With `C[C@@H]([C@H](N)C(=O)N[C@H](C(=O)O)[C@H]1O[C@@H](n2ccc(=O)[nH]c2=O)[C@H](O)[C@@H]1O)[C@H](O)c1ccc(O)cn1` [NIKKOMYCIN], the half-maximal inhibitory concentration (IC50) was 15 µg/mL (≈ 30.3 µM) in experiment [6]; 7 µg/mL (≈ 14.1 µM) in [7]; over 200 µg/mL in experiment [8]; over 200 µg/mL in experiment [9]; 13 µg/mL (≈ 26.2 µM) in experiment [10]; 12 µg/mL (≈ 24.2 µM) in experiment [1]. In addition, the IC50 in experiment [11] was 81 µg/mL (≈ 163 µM); in [12], 73 µg/mL (≈ 147 µM); in experiment [2], 3200 nM; in [4], 11 µg/mL (≈ 22.2 µM); in experiment [13], over 200 µg/mL.

Source of the values: ChEMBL document CHEMBL1133216, “Synthesis and structure-activity relationships of novel fungal chitin synthase inhibitors” (Bioorg Med Chem Lett, 2000).
